# Laboratory results published in ChEMBL document CHEMBL3098105, “7,7'-Diazaindirubin--a small molecule inhibitor of casein kinase 2 in vitro and in cells” (Bioorg Med Chem, 2014).
# Legend:
# [1] = target: Focal adhesion kinase 1 (Homo sapiens) (UniProt Q05397); assay: Inhibition of FAK fl (unknown origin) assessed as residual activity at 1 uM relative to control
# [2] = target: Receptor tyrosine-protein kinase erbB-2 (Homo sapiens) (UniProt P04626); assay: Inhibition of ERBB2 (unknown origin) assessed as residual activity at 1 uM relative to control
# Chain of Receptor tyrosine-protein kinase erbB-2 (Homo sapiens) (P04626 whole entry): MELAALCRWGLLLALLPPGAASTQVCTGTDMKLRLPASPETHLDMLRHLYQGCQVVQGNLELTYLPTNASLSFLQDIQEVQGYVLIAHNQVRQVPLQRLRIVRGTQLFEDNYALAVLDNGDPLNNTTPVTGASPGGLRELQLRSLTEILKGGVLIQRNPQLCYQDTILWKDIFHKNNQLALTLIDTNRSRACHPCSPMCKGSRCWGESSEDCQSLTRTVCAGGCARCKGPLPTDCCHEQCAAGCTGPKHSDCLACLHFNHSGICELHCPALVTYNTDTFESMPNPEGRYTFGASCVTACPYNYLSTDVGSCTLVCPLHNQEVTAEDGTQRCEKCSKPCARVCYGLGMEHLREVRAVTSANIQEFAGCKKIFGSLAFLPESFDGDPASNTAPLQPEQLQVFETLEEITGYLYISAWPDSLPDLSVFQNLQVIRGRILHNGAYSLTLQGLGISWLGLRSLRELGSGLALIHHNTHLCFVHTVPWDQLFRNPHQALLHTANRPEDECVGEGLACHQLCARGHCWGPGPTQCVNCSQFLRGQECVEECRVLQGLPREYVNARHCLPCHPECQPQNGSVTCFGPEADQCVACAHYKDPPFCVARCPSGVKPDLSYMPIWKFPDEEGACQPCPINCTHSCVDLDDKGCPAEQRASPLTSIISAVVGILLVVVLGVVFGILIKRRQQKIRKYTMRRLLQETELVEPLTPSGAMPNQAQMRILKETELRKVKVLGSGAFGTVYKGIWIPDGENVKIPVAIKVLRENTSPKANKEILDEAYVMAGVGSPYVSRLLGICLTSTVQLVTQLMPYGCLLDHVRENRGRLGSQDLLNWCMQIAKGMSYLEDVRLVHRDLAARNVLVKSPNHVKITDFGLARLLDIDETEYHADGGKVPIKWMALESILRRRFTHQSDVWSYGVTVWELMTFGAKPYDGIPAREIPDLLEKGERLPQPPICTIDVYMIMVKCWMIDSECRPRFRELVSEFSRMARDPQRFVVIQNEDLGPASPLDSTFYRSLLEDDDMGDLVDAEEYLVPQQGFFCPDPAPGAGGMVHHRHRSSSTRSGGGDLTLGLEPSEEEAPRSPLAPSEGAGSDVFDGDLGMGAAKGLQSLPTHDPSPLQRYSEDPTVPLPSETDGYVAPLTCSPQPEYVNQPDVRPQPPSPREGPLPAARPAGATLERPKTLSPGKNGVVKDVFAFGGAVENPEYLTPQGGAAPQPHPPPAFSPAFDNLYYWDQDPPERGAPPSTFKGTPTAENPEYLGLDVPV
# [3] = target: Cyclin-dependent kinase 2/cyclin E1 (Homo sapiens) (UniProt P24864+P24941); assay: Inhibition of CDK2/CycE (unknown origin) assessed as residual activity at 1 uM relative to control; format: protein-complex assay
# [4] = target: Cyclin-dependent kinase 1/cyclin B1 (Homo sapiens) (UniProt P06493+P14635); assay: Inhibition of CDK1/CycB1 (unknown origin) assessed as residual activity at 1 uM relative to control; format: protein-complex assay
# [5] = target: CDK2/Cyclin A2 (Homo sapiens) (UniProt P24941+P20248); assay: Inhibition of CDK2/CycA (unknown origin) assessed as residual activity at 1 uM relative to control; format: protein-complex assay
# [6] = Antiproliferative activity against human Hs 578T cells after 3 days by sulforhodamine B assay; format: functional; details: 72 h
# How it was run: (§1)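 Tested in the NCI 60 cell line panel. GI50 is the concentration giving 50% inhibition of cell growth, and values are the mean of two series of tests.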
# [7] = test system: A498; assay: Antiproliferative activity against human A498 cells after 3 days by sulforhodamine B assay; format: functional; details: A498, 72 h; how it was run: as §1
# [8] = test system: ACHN; assay: Antiproliferative activity against human ACHN cells after 3 days by sulforhodamine B assay; format: functional; details: 72 h; how it was run: as §1
# [9] = Antiproliferative activity against human OVCAR5 cells after 3 days by sulforhodamine B assay; format: functional; details: OVCAR-5, 72 h; how it was run: as §1
# [10] = test system: OVCAR-3; assay: Antiproliferative activity against human OVCAR3 cells after 3 days by sulforhodamine B assay; format: functional; details: OVCAR-3, 72 h; how it was run: as §1
# [11] = Antiproliferative activity against human UACC257 cells after 3 days by sulforhodamine B assay; format: functional; details: UACC-257, 72 h
# [12] = test system: HCT-15; assay: Antiproliferative activity against human HCT15 cells after 3 days by sulforhodamine B assay; format: functional; details: HCT-15, 72 h; how it was run: as §1
# [13] = target: Serine/threonine-protein kinase WNK3 (Homo sapiens) (UniProt Q9BYP7); assay: Inhibition of human WNK3 assessed as residual activity at 1 uM relative to control
# [14] = target: Testis-specific serine/threonine-protein kinase 1 (Homo sapiens) (UniProt Q9BXA7); assay: Inhibition of human TSSK1 assessed as residual activity at 1 uM relative to control
# Chain of Testis-specific serine/threonine-protein kinase 1 (Homo sapiens) (Q9BXA7 whole entry): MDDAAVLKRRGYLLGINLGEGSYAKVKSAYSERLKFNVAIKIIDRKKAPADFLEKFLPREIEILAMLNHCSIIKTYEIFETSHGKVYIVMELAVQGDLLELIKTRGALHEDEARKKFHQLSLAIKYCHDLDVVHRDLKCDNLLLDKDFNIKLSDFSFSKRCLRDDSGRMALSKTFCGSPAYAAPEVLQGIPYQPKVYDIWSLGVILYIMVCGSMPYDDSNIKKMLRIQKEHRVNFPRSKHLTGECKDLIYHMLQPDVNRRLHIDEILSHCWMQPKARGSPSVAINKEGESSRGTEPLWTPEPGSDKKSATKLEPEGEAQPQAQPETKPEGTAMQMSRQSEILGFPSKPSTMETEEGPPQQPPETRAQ
# [15] = target: Serine/threonine-protein kinase tousled-like 2 (Homo sapiens) (UniProt Q86UE8); assay: Inhibition of human TLK2 assessed as residual activity at 1 uM relative to control
# [16] = target: Serine/threonine-protein kinase TBK1 (Homo sapiens) (UniProt Q9UHD2); assay: Inhibition of human TBK1 assessed as residual activity at 1 uM relative to control
# Chain of Serine/threonine-protein kinase TBK1 (Homo sapiens) (Q9UHD2 whole entry): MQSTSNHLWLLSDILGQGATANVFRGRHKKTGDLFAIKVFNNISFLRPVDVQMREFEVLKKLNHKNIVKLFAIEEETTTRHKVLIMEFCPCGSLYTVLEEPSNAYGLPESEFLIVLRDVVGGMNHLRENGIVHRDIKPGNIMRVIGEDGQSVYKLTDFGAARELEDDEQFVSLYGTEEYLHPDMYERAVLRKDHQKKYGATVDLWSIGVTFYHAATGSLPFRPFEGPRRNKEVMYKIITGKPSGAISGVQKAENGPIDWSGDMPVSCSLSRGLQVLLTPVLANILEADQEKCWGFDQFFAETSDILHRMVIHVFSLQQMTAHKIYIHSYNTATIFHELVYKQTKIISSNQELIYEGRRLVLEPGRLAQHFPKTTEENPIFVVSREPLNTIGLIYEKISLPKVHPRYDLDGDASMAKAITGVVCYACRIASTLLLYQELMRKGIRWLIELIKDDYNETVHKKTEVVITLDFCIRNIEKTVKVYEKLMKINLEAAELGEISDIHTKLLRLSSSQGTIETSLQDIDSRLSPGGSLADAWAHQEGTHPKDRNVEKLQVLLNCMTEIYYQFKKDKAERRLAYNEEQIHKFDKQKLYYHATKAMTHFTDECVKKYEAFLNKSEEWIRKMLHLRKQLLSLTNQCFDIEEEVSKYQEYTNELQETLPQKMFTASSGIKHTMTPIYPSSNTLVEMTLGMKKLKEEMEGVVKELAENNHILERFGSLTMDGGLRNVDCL
# [17] = target: Tyrosine-protein kinase SYK (Homo sapiens) (UniProt P43405); assay: Inhibition of human Syk assessed as residual activity at 1 uM relative to control
# [18] = target: SRSF protein kinase 1 (Homo sapiens) (UniProt Q96SB4); assay: Inhibition of human SRPK1 assessed as residual activity at 1 uM relative to control
# [19] = target: Mitogen-activated protein kinase 11 (Homo sapiens) (UniProt Q15759); assay: Inhibition of human SAPK2beta assessed as residual activity at 1 uM relative to control
# [20] = Antiproliferative activity against human EKVX cells after 3 days by sulforhodamine B assay; format: functional; details: 72 h; how it was run: as §1
# [21] = test system: MCF7; assay: Cell cycle arrest in human MCF7 cells assessed as accumulation at G1 phase at 0.25 uM after 24 hrs using propidium iodide staining by FACS analysis (reference value: 57.74%); format: functional
# [22] = target: Serine/threonine-protein kinase MARK2 (Homo sapiens) (UniProt Q7KZI7); assay: Inhibition of human PAR1Balpha assessed as residual activity at 1 uM relative to control
# [23] = target: Serine/threonine-protein kinase PAK 4 (Homo sapiens) (UniProt O96013); assay: Inhibition of human PAK4 assessed as residual activity at 1 uM relative to control
# [24] = target: Serine/threonine-protein kinase Nek3 (Homo sapiens) (UniProt P51956); assay: Inhibition of human NEK3 assessed as residual activity at 1 uM relative to control
# [25] = target: Serine/threonine-protein kinase 3 (Homo sapiens) (UniProt Q13188); assay: Inhibition of human MST2 assessed as residual activity at 1 uM relative to control
# Chain of Serine/threonine-protein kinase 3 (Homo sapiens) (Q13188 whole entry): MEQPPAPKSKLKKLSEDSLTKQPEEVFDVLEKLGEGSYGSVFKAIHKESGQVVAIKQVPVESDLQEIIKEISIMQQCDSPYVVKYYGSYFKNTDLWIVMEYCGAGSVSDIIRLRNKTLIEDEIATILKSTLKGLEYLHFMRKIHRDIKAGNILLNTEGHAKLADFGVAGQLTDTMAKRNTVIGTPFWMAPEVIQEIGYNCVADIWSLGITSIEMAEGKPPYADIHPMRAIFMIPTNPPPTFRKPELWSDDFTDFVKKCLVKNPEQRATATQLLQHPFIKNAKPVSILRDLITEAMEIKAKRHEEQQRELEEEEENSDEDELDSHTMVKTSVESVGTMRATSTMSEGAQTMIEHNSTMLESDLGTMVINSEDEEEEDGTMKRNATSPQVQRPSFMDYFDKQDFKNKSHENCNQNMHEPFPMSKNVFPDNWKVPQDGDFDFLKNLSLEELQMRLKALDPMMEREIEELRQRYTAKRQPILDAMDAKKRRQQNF
# [26] = target: Dual specificity mitogen-activated protein kinase kinase 7 (Homo sapiens) (UniProt O14733); assay: Inhibition of human MKK7beta assessed as residual activity at 1 uM relative to control
# [27] = target: Dual specificity mitogen-activated protein kinase kinase 6 (Homo sapiens) (UniProt P52564); assay: Inhibition of human MKK6 assessed as residual activity at 1 uM relative to control
# [28] = target: Insulin receptor (Homo sapiens) (UniProt P06213); assay: Inhibition of human IR assessed as residual activity at 1 uM relative to control
# [29] = target: Rhodopsin kinase GRK7 (Homo sapiens) (UniProt Q8WTQ7); assay: Inhibition of human GRK7 assessed as residual activity at 1 uM relative to control
# [30] = target: Receptor-type tyrosine-protein kinase FLT3 (Homo sapiens) (UniProt P36888); assay: Inhibition of human Flt3 assessed as residual activity at 1 uM relative to control
# [31] = target: Tyrosine-protein kinase Fes/Fps (Homo sapiens) (UniProt P07332); assay: Inhibition of human Fes assessed as residual activity at 1 uM relative to control
# Chain of Tyrosine-protein kinase Fes/Fps (Homo sapiens) (P07332 whole entry): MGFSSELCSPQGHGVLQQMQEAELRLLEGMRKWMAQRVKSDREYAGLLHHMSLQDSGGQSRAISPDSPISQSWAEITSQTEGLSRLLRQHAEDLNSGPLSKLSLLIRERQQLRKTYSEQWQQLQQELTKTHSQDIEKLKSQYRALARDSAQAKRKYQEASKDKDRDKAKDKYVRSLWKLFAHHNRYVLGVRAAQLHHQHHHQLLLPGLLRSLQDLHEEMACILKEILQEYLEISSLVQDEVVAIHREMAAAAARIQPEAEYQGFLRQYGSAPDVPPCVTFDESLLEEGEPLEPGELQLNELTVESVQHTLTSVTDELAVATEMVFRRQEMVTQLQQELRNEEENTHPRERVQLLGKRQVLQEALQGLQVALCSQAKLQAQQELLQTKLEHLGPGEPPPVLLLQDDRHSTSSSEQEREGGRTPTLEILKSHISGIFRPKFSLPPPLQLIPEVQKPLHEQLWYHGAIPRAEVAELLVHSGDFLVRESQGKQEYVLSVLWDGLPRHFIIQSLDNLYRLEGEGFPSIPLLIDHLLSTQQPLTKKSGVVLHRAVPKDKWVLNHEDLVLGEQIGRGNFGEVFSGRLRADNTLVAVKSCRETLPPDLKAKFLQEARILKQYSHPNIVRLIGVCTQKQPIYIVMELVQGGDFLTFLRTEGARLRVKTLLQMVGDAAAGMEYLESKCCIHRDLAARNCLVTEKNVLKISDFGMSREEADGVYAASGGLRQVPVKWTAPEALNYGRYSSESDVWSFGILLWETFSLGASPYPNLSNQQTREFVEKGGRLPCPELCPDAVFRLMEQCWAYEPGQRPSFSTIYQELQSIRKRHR
# [32] = target: Receptor tyrosine-protein kinase erbB-4 (Homo sapiens) (UniProt Q15303); assay: Inhibition of human ErbB4 assessed as residual activity at 1 uM relative to control
# [33] = target: Ephrin type-A receptor 4 (Homo sapiens) (UniProt P54764); assay: Inhibition of human EphA4 assessed as residual activity at 1 uM relative to control
# [34] = target: RAF proto-oncogene serine/threonine-protein kinase (Homo sapiens) (UniProt P04049); assay: Inhibition of human c-RAF assessed as residual activity at 1 uM relative to control
# [35] = target: Serine/threonine-protein kinase BRSK2 (Homo sapiens) (UniProt Q8IWQ3); assay: Inhibition of human BrSK2 assessed as residual activity at 1 uM relative to control
# [36] = target: Tyrosine-protein kinase ABL2 (Homo sapiens) (UniProt P42684); assay: Inhibition of human Arg assessed as residual activity at 1 uM relative to control
# [37] = target: Activated CDC42 kinase 1 (Homo sapiens) (UniProt Q07912); assay: Inhibition of human ACK1 assessed as residual activity at 1 uM relative to control
# [38] = target: Epidermal growth factor receptor (Homo sapiens) (UniProt P00533); assay: Inhibition of EGF-R (unknown origin) assessed as residual activity at 10 uM relative to control
# [39] = target: Tyrosine-protein kinase JAK2 (Homo sapiens) (UniProt O60674); assay: Inhibition of JAK2 (unknown origin) assessed as residual activity at 1 uM relative to control
# Chain of Tyrosine-protein kinase JAK2 (Homo sapiens) (O60674 whole entry): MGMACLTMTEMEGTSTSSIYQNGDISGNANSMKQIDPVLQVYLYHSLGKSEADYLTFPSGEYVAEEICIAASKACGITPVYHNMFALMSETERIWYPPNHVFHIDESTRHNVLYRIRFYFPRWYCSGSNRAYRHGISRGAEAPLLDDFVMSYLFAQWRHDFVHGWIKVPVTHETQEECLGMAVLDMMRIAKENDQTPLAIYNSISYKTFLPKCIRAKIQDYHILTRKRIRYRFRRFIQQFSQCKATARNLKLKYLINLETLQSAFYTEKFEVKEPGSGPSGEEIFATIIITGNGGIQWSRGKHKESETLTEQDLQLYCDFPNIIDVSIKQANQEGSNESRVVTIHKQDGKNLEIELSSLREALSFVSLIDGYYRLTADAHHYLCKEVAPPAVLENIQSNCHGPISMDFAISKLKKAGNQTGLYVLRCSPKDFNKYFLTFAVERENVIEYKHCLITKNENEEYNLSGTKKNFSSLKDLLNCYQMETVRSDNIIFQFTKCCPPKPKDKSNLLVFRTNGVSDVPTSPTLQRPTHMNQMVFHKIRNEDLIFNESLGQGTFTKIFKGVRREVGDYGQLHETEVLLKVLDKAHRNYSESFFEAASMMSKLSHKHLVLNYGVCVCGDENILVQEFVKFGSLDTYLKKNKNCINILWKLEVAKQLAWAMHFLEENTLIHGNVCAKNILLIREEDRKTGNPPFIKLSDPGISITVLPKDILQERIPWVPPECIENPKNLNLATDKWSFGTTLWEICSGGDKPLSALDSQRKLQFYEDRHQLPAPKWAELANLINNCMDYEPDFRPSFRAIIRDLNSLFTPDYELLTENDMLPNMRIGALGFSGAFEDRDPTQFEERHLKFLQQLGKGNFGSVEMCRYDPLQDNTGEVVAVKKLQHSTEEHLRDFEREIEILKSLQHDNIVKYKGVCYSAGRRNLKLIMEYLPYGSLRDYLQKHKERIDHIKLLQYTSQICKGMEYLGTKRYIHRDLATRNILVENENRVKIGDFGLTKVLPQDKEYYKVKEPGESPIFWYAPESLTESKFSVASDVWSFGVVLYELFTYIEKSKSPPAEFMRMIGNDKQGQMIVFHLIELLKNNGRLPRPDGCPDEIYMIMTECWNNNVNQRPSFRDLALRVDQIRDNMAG
smiles,measurement,setting,value
O=C1Nc2ncccc2/C1=C1/Nc2ncccc2C1=O,Activity,[1],94%
same,Activity,[2],99%
same,Activity,[3],90%
same,Activity,[4],70%
same,Activity,[5],116%
same,GI50,[6],1670 nM
same,GI50,[7],1660 nM
same,GI50,[8],1480 nM
same,GI50,[9],2470 nM
same,GI50,[10],289 nM
same,GI50,[11],214 nM
same,GI50,[12],575 nM
same,Activity,[13],106%
same,Activity,[14],85%
same,Activity,[15],103%
same,Activity,[16],120%
same,Activity,[17],91%
same,Activity,[18],92%
same,Activity,[19],147%
same,GI50,[20],1270 nM
same,Activity,[21],58.28%
same,Activity,[22],53%
same,Activity,[23],108%
same,Activity,[24],109%
same,Activity,[25],105%
same,Activity,[26],103%
same,Activity,[27],87%
same,Activity,[28],98%
same,Activity,[29],96%
same,Activity,[30],69%
same,Activity,[31],107%
same,Activity,[32],121%
same,Activity,[33],78%
same,Activity,[34],73%
same,Activity,[35],108%
same,Activity,[36],98%
same,Activity,[37],97%
same,Activity,[38],95%
same,Activity,[39],103%
